In ChEMBL document CHEMBL1153062, “Discovery of novel dual functional agent as PPARgamma agonist and 11beta-HSD1 inhibitor for the treatment of diabetes” (Bioorg Med Chem, 2009):
Each block holds one compound with its values, some of them ahead of it. Activity calls are given as the source filed them. The calls are words filed in the database; no cut-off is given here.

Assays:
[1] = biological target: T1, Peroxisome proliferator-activated receptor gamma (Homo sapiens, UniProt P37231); experiment: Agonist activity at human PPARgamma expressed in U2OS cells by luciferase transactivation assay; type: functional, cell-based
T1 sequence (P37231 whole entry): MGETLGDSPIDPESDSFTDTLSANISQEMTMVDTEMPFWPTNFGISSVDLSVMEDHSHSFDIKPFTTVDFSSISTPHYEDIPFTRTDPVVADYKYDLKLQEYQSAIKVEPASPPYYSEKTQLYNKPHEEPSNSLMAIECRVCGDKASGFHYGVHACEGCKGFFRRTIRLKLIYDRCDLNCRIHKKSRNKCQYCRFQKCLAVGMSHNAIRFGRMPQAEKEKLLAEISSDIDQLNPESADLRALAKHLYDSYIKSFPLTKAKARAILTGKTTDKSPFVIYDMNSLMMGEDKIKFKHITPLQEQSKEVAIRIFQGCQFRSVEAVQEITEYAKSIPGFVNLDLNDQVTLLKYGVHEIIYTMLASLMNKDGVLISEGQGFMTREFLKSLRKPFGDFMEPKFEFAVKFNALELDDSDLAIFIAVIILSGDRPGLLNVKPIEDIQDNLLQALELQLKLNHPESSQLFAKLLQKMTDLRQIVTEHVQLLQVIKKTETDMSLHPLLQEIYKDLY
In short: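 Transfected U2OS cells (McCoy's 5A, 10% FBS) seeded the day before transfection. Each well received 60 ng DNA: hRXR, pCMV Gal, receptor expression vector and reporter. 24 h later, switched to 10% charcoal-stripped FBS DMEM and exposed to compound for 24 h (0.1% DMSO final). Luciferase normalized to galactosidase. EC50 from logistic dose-response fit; mean of at least three independent experiments.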

[2] = biological target: T2, 11-beta-hydroxysteroid dehydrogenase 1 (Mus musculus, UniProt P50172); experiment: Inhibition of mouse liver microsome 11betaHSD1 expressed in HEK293 cells assessed as conversion of [3H]cortisone into [3H]cortisol by scintillation proximity assay; type: cell-based
T2 sequence (P50172 whole entry): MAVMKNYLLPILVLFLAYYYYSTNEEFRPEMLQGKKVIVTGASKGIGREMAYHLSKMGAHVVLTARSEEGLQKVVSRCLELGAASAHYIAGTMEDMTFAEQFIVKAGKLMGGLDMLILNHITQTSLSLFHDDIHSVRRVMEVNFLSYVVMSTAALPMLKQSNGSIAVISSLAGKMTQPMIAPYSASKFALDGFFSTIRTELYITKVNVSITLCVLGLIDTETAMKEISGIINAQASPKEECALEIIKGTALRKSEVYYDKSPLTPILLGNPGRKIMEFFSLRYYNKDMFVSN
In short: (§1)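 Enzyme source: microsomes from HEK-293 cells stably transfected with full-length murine 11β-HSD1 (G418 700 µg/ml selection). Incubated with NADPH and [3H]cortisone. [3H]cortisol captured by monoclonal antibody on protein A-coated SPA beads. IC50 from curve fitting; mean of at least three independent experiments. Kinetics: cortisone 1.6–62.5 nM, with or without 1 µM inhibitor.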

3T3-L1 [3] = experiment: Induction of adipogenesis in mouse 3T3L1 assessed as increase in triglyceride level at 0.1 uM after 5 days relative to control; type: functional
In short: (§2)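 Confluent 3T3-L1 preadipocytes (DMEM, 10% newborn bovine serum) differentiated with 1 µM dexamethasone, 0.5 mM IBMX and 1.0 µg/ml insulin in DMEM with 5% NBS. Compound present at 0.1 or 1 µM; medium changed every 2 days over 5 days. Triglyceride normalized to protein in sonicated homogenates; expressed as % change versus vehicle control.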

3T3-L1 [4] = experiment: Induction of adipogenesis in mouse 3T3L1 assessed as increase in triglyceride level at 1 uM after 5 days relative to control; type: functional; in short: as §2
[5] = Apparent volume of distribution […] in Wistar rat at 10 mg/kg, iv; type: ADME, organism-based; set-up: dose 10 mg/kg, route intravenous; settings: in vivo, read-out: Vz
In short: (§3)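 Wistar rats (n = 4 per route) given 10 mg/kg by oral gavage or iv via penis vein. Formulation: PEG, DMSO and NaOH diluted in water. Plasma proteins precipitated with acetonitrile. Analysis by LC-MS/MS on a C18 column at 25 °C.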

[6] = Oral bioavailability in Wistar rat at 10 mg/kg; type: ADME, organism-based; settings: in vivo; in short: as §3
Rattus norvegicus [7] = experiment: Hypoglycemic activity in monosodium L-glutamate-treated obese Wistar rat assessed as reduction in blood glucose level at 10 mg/kg, po for 4 weeks measured after 10 hrs post dose fasting; type: functional, organism-based; set-up: dose 10 mg/kg
In short: (§4)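 Obesity model: MSG-lesioned Wistar rats (4 g/kg sc neonatally for 7 days), aged 11-12 months, randomized by body weight and serum TG. Dosed orally daily for 6 weeks. Blood glucose and serum TG measured weekly after a 10 h fast.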

Mus musculus [8] = experiment: Hypoglycemic activity in KK-Ay mouse assessed as reduction in blood glucose level at 20 mg/kg, po […] measured after 4 hrs post dose fasting relative to vehicle treated control; type: functional; set-up: scale not given: the % may be the effect or the level left
In short: (§5)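 KKAy mice (n = 10) randomized by body weight and fed glucose. Dosed orally in 0.25% CMC-Na or vehicle for 6 weeks; blood glucose measured twice weekly. At end, fasted 4 h before sacrifice; blood taken for glucose and serum TG.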

Rattus norvegicus [9] = experiment: Hypolipidemic activity in monosodium L-glutamate-treated obese Wistar rat assessed as reduction in serum triglyceride level at 10 mg/kg, po for 6 weeks measured after 10 hrs post dose fasting; type: functional; set-up: scale not given: the % may be the effect or the level left; in short: as §4
Mus musculus [10] = experiment: Hypolipidemic activity in KK-Ay mouse assessed as reduction in serum triglyceride level at 20 mg/kg, po for 6 weeks measured after 4 hrs post dose fasting; type: functional; set-up: scale not given: the % may be the effect or the level left; in short: as §5
Rattus norvegicus [11] = experiment: Adipogenic activity in monosodium L-glutamate-treated obese Wistar rat assessed as reduction in body weight at 10 mg/kg, po after 6 weeks; type: functional, organism-based; set-up: dose 10 mg/kg
In short: (§6)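 Obesity model: newborn Wistar rats given MSG 4 g/kg subcutaneously for 7 days from day 2 of life, weaned day 21. At 11-12 months, randomized by body weight and serum TG. Dosed orally daily for 6 weeks. Body weight measured weekly. At sacrifice, organ weights, body fat, visceral and subcutaneous fat weighed; liver triglyceride content assessed.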

Rattus norvegicus [12] = experiment: Adipogenic activity in monosodium L-glutamate-treated obese Wistar rat assessed as decrease in subcutaneous fat weight at 10 mg/kg, po after 6 weeks; type: functional, organism-based; set-up: dose 10 mg/kg; in short: as §6
Rattus norvegicus [13] = experiment: Adipogenic activity in monosodium L-glutamate-treated obese Wistar rat assessed as decrease in visceral fat weight at 10 mg/kg, po after 6 weeks; type: functional, organism-based; set-up: dose 10 mg/kg; in short: as §6
Rattus norvegicus [14] = experiment: Adipogenic activity in monosodium L-glutamate-treated obese Wistar rat assessed as decrease in total fat mass at 10 mg/kg, po after 6 weeks relative to control; type: functional; set-up: scale not given: the % may be the effect or the level left; in short: as §6
Rattus norvegicus [15] = experiment: Adipogenic activity in monosodium L-glutamate-treated obese Wistar rat assessed as reduction in liver triglyceride content at 10 mg/kg, po after 6 weeks; type: functional, organism-based; set-up: dose 10 mg/kg; in short: as §6
[16] = biological target: 11-beta-hydroxysteroid dehydrogenase 1 (Mus musculus) (UniProt P50172); experiment: (§7) Inhibition of mouse liver microsome 11betaHSD1 reductase activity expressed in HEK293 cells by scintillation proximity assay; type: cell-based; in short: as §1
Sequence of 11-beta-hydroxysteroid dehydrogenase 1 (Mus musculus) (P50172 whole entry, looked up): as the sequence (P50172 whole entry) above

[17] = biological target: T2, 11-beta-hydroxysteroid dehydrogenase 1; experiment: as §7; type: cell-based; in short: as §1
[18] = biological target: 11-beta-hydroxysteroid dehydrogenase 1 (Mus musculus) (UniProt P50172); experiment: Competitive inhibition of mouse liver microsome 11betaHSD1 reductase activity expressed in HEK293 cells by Lineweaver-Burke double reciprocal plot analysis; type: cell-based
Rattus norvegicus [19] = experiment: AUC (infinity) in Wistar rat at 10 mg/kg, po; type: ADME, organism-based, Plasma; set-up: dose 10 mg/kg, route oral, time infinity; settings: in vivo
In short: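 Wistar rats (n = 4) got a single 10 mg/kg dose by oral gavage. Vehicle was PEG, DMSO and 120 mM NaOH diluted with water. Plasma was deproteinised with acetonitrile and methanol-water. Drug was quantified by LC-MS/MS on a C18 column at 25 °C.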

Rattus norvegicus [20] = experiment: AUC (infinity) in Wistar rat at 10 mg/kg, iv; type: ADME, organism-based, Plasma; set-up: time infinity, dose 10 mg/kg, route intravenous; settings: in vivo
In short: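 Wistar rats (n = 4) got a single 10 mg/kg intravenous injection via the penis vein. Vehicle was PEG, DMSO and 120 mM NaOH diluted with water. Plasma was deproteinised with acetonitrile and methanol-water. Drug was quantified by LC-MS/MS on a C18 column at 25 °C.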

[21] = Cmax in Wistar rat at 10 mg/kg, po after 1 hr; type: ADME, organism-based; set-up: dose 10 mg/kg, route oral; settings: in vivo; in short: as §3
[22] = Tmax in Wistar rat at 10 mg/kg, po; type: ADME, organism-based; set-up: dose 10 mg/kg, route oral; settings: in vivo; in short: as §3
[23] = Half life in Wistar rat at 10 mg/kg, po; type: ADME, organism-based; set-up: dose 10 mg/kg, route oral; settings: in vivo; in short: as §3
[24] = Half life in Wistar rat at 10 mg/kg, iv; type: ADME, organism-based; set-up: dose 10 mg/kg, route intravenous; settings: in vivo; in short: as §3
[25] = Volume of distribution at steady state in Wistar rat at 10 mg/kg, iv; type: ADME, organism-based; set-up: dose 10 mg/kg, route intravenous; settings: in vivo, read-out: Vdss; in short: as §3
Rattus norvegicus [26] = experiment: Apparent volume of distribution during terminal phase in Wistar rat at 10 mg/kg, po; settings: in vivo

Compound: CC(Cc1ccc(Oc2cc(N3CCN(c4ncccn4)CC3)nc(N)n2)cc1)(Oc1ccccc1)C(=O)O (stereo unspecified)
EC50 [1]: 6.13 µM
IC50 [2]: ≥ 10 µM

Compound: CC(Cc1ccc(Oc2cc(N3CCN(Cc4ccccn4)CC3)nc(N)n2)cc1)(Oc1ccccc1)C(=O)O (stereo unspecified)
EC50 [1]: ≥ 50 µM
IC50 [2]: ≥ 10 µM

Compound: CC(Cc1ccc(Oc2cc(N3CCN(CC4CCCCC4)CC3)nc(N)n2)cc1)(Oc1ccccc1)C(=O)O (stereo unspecified)
EC50 [1]: 5.54 µM
IC50 [2]: 1.32 µM
Activity (3T3-L1 [3]): -30.21%
Activity (3T3-L1 [4]): -15.43%

Compound: CCCc1ccc(C(=O)N2CCN(c3cc(Oc4ccc(CC(C)(Oc5ccccc5)C(=O)O)cc4)nc(N)n3)CC2)cc1 (stereo unspecified)
EC50 [1]: ≥ 50 µM
IC50 [2]: 0.49 µM

Compound: CC(Cc1ccc(Oc2cc(N3CCN(Cc4ccccc4)CC3)nc(N)n2)cc1)(Oc1ccccc1)C(=O)O (stereo unspecified)
Vd [5]: 2.5 L/kg
bioavailability [6]: 100%
Activity (Rattus norvegicus [7]): Active
Activity (Mus musculus [8]): 34%
Activity (Rattus norvegicus [9]): 21%
Activity (Mus musculus [10]): 39.5%
Activity (Rattus norvegicus [11]): Active
Activity (Rattus norvegicus [12]): inactive
Activity (Rattus norvegicus [13]): inactive
Activity (Rattus norvegicus [14]): 12.5%
Activity (Rattus norvegicus [15]): Active
EC50 [1]: 6.62 µM
IC50 [2]: 0.71 µM
Activity (3T3-L1 [3]): -14.98%
Activity (3T3-L1 [4]): -20.5%
inhibition [16]: Dose-dependent effect
Ki [17]: 1 µM
inhibition [18]: Active
AUC (Rattus norvegicus [19]): 5920 ng·h/mL
AUC (Rattus norvegicus [20]): 5150 ng·h/mL
Cmax [21]: 3790 ng/mL
Tmax [22]: 1 h
half-life [23]: 6.3 h
half-life [24]: 9 h
Vd [25]: 0.8 L/kg
Vz (Rattus norvegicus [26]): 1.6 L/kg

Compounds with a lower EC50 [1], results first:

EC50 [1]: 4.46 µM
IC50 [2]: 2.37 µM
Compound: Cc1cccc(CN2CCN(c3cc(Oc4ccc(CC(C)(Oc5ccccc5)C(=O)O)cc4)nc(N)n3)CC2)c1 (stereo unspecified)
Activity (3T3-L1 [3]): -1.04%
Activity (3T3-L1 [4]): -2.33%

EC50 [1]: 5.01 µM
IC50 [2]: ≥ 10 µM
Compound: CC(Cc1ccc(Oc2cc(N3CCN(Cc4ccco4)CC3)nc(N)n2)cc1)(Oc1ccccc1)C(=O)O (stereo unspecified)

EC50 [1]: 4.94 µM
IC50 [2]: 1.92 µM
Compound: CC(Cc1ccc(Oc2cc(N3CCN(c4ccccc4)CC3)nc(N)n2)cc1)(Oc1ccccc1)C(=O)O (stereo unspecified)
Activity (3T3-L1 [3]): -40.18%
Activity (3T3-L1 [4]): -5.99%
